Assay results taken from ChEMBL document CHEMBL1138158, “Synthesis, pharmacology, and structure-activity relationships of novel imidazolones and pyrrolones as modulators of GABAA receptors” (J Med Chem, 2006).

Tests used:
Mus musculus [1] = experiment: Neurotoxicological activity in NMRI BR mice after ip administration by rotarod test; format: functional
Procedure, shortened: (§1)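 Male mice (CF-1 at NIH; NMRI BR at elbion), trained beforehand, dosed i.p. Motor impairment was defined as failure to stay on a rod (6 rpm, 0.9 cm diameter) for 1 min in at least one of three trials. The same animals were tested at several times (≥3 doses, n = 8/group). TD50 at peak time by probit analysis.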

[2] = target: GABA-A receptor; anion channel (Rattus norvegicus) (UniProt O09028+P15431+P18506+P18508+P19969+P20236+P23574+P23576+P28471+P28473+P30191+P62813+P63079+P63138+Q91ZM7+Q9ES14); experiment: Inhibition of Wistar rat benzodiazepine receptor at 2 uM; format: protein-complex assay
Mus musculus [3] = experiment: Anxiolytic activity in NMRI BR mice after ip administration by PTZ test; format: functional
Procedure, shortened: (§2)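 Male mice (NMRI BR at elbion, three per dose; CF-1 at NIH, up to five) given compound or vehicle i.p. at 30, 100, 300 mg/kg, 30 min and 4 h pretreatment. PTZ 85 mg/kg s.c. into neck, then 30 min observation for first generalized clonic seizure with loss of righting reflex.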

[4] = Partition coefficient of the compound, log P; format: physicochemical; conditions: octanol/water
Procedure, shortened: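 Experimental 1-octanol/water partition coefficient.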

Rattus norvegicus [5] = experiment: Anxiolytic activity in rat after oral administration by PTZ test; format: functional
Procedure, shortened: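 Rats dosed orally. PTZ 70 mg/kg given s.c., then 30 min observation for first generalized clonic seizure with loss of righting reflex. Protection was measured at several pretreatment times (n = 3-4), and the peak time was used for the dose-response.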

Rattus norvegicus [6] = experiment: Neurotoxicological activity in rat after oral administration by rotarod test; format: functional
Procedure, shortened: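 Trained male rats dosed orally. Motor impairment was defined as failure to stay on a rod (8 rpm, 6 cm diameter) for 1 min in at least one of three trials. The same animals were tested at several time points (≥3 dose groups, n = 8/group). TD50 at time of peak neurotoxicity by probit analysis.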

[7] = target: GABA-A receptor; anion channel; experiment: Binding affinity to Wistar rat benzodiazepine receptor; format: protein-complex assay
Procedure, shortened: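 Rat (male Wistar, 180-200 g) whole-brain membranes without cerebellum in 0.05 M Tris/HCl pH 7.7. Bound ligand separated on filters and counted by scintillation. IC50 from 6-10 concentrations, Ki by Cheng-Prusoff, at least four repeats averaged.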

Rattus norvegicus [8] = experiment: Anxiolytic activity in rat after oral administration by vogel conflict test; format: functional; conditions: read-out: MED
Procedure, shortened: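 Modified Vogel conflict test in rats after oral dosing. Water-deprived 24 h, trained to drink 5.0% glucose for 5 min, deprived a further 24 h. The 210 s test session had 30 s unpunished drinking, then 180 s with mild shock on touching the drinking tube. Punished and unpunished licks counted. Minimal effective dose reported.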

Mus musculus [9] = experiment: Neurotoxicological activity in CF1 mice after ip administration by rotarod test; format: functional; procedure, shortened: as §1
Cynomolgus monkey [10] = experiment: Plasma concentration in cynomolgus monkey at 30 mg/kg, po; format: ADME, organism-based, Macaca fascicularis; parameters: dose 30 mg/kg, route oral; conditions: in vivo
Mus musculus [11] = experiment: Anxiolytic activity in CF1 mice after ip administration by PTZ test; format: functional; procedure, shortened: as §2
Cynomolgus monkey [12] = experiment: Plasma concentration in cynomolgus monkey at 5 mg/kg, po; format: ADME, organism-based, Macaca fascicularis; parameters: dose 5 mg/kg, route oral; conditions: in vivo

SMILES	TD50 (Mus musculus [1]) [mg/kg]	inhibition [2] [%]	ED50 (Mus musculus [3]) [mg/kg]	logP [4]	ED50 (Rattus norvegicus [5]) [mg/kg]	TD50 (Rattus norvegicus [6]) [mg/kg]	Ki [7] [µM]	minimal effective dose (Rattus norvegicus [8]) [mg/kg]	TD50 (Mus musculus [9]) [mg/kg]	concentration (Cynomolgus monkey [10]) [µM]	ED50 (Mus musculus [11]) [mg/kg]	concentration (Cynomolgus monkey [12]) [nM]
O=C1N=C(N2CCOCC2)CN1c1cccc(Cl)c1	> 300	< 20	> 300	1.3	–	–	–	–	–	–	–	–
O=C1N=C(N2CCOCC2)CN1c1ccc(Br)cc1	345	–	21.8	1.4	27.7	473	3.06	100	–	–	–	–
O=C1C=C(N2CCCCCC2)CN1c1ccc(Cl)cc1	> 100	–	234	3.4	–	–	0.44	–	–	–	–	–
COC1(OC)C(N2CCOCC2)=NC(=O)N1c1ccc(Cl)cc1	> 30	< 20	> 100	1.7	–	–	–	–	–	–	–	–
Clc1ccc(-n2cnc(-c3ccccc3)c2)cc1	> 300	–	> 300	3.7	–	–	3.29	–	–	–	–	–
O=C1C=C(c2ccc(Cl)cc2)C(=O)N1c1ccc(Cl)cc1	> 300	< 20	> 300	3	–	–	–	–	–	–	–	–
O=C1C=C(N2CCCC2)C(=O)N1c1ccc(Cl)cc1	> 300	–	> 300	3	–	–	3.26	–	–	–	–	–
O=C1N=C(N2CCOCC2)CN1c1ccc(Cl)cc1 [IMEPITOIN]	75.6	–	–	1.5	–	998	4.35	3	176	39	17.2	–
Clc1ccc(-c2noc(N3CCOCC3)n2)cc1	> 300	–	> 300	3.1	–	–	26.1	–	–	–	–	–
O=C1N=C(N2CCCCCC2)CN1c1ccc(Cl)cc1	> 300	–	> 300	–	–	–	11.6	–	–	–	–	–
O=C1C=C(N2CCOCC2)C(=O)N1c1ccc(Cl)cc1	> 300	–	120	2.3	–	–	8.88	–	–	–	–	–
O=C1N=C(N2CCOCC2)CN1c1ccc(Cl)c(Cl)c1	> 300	< 20	> 300	1.9	–	–	–	–	–	–	–	–
O=C1C=C(N2CCCC2)C(=O)N1c1ccc(F)cc1	> 300	< 20	> 200	2.3	–	–	–	–	–	–	–	–
O=C1C2C=Nc3ccccc3C2=NN1c1ccc(Cl)cc1 (configuration not stated) [CGS-9896]	302	–	1.36	–	2.7	> 500	0.0024	0.3	–	–	–	27
CN1CCN(C2=NC(=O)N(c3ccc(Cl)cc3)C2)CC1	> 100	< 20	> 300	2.2	–	–	–	–	–	–	–	–
O=C1C=C(N2CCOCC2)C(=O)N1c1ccc(F)cc1	> 100	< 20	128	1.5	–	–	–	–	–	–	–	–
Clc1ccc(-c2cnn(-c3ccccn3)c2)cc1	> 300	–	> 300	4.3	–	–	–	–	–	–	–	–
O=C1C=C(N2CCCC2)CN1c1ccc(Cl)cc1	> 300	–	> 300	–	> 200	–	0.067	–	–	–	–	–
O=C1N=C(N2CCCC2)CN1c1ccc(Cl)cc1	> 300	–	> 300	2	14.2	> 500	4.29	3	–	–	–	–

SMILES	TD50 (Mus musculus [1]) [mg/kg]	inhibition [2] [%]	ED50 (Mus musculus [3]) [mg/kg]	logP [4]	ED50 (Rattus norvegicus [5]) [mg/kg]	TD50 (Rattus norvegicus [6]) [mg/kg]	Ki [7] [µM]	minimal effective dose (Rattus norvegicus [8]) [mg/kg]	TD50 (Mus musculus [9]) [mg/kg]	concentration (Cynomolgus monkey [10]) [µM]	ED50 (Mus musculus [11]) [mg/kg]	concentration (Cynomolgus monkey [12]) [nM]
O=c1cc(-c2ccccc2)on1-c1ccc(Cl)cc1	< 300	–	253	4.1	–	–	–	–	–	–	–	–
O=C1C=C(N2CCOCC2)CN1c1ccc(Cl)cc1	97	–	10.9	1.9	–	> 500	0.141	10	60.9	–	–	–
CN1C(=O)CN=C(c2ccccc2)c2cc(Cl)ccc21 [DIAZEPAM]	2	–	0.4	–	6.3	13	–	1	–	–	–	–
CC(c1ccccc1)N1CC(N2CCOCC2)=NC1=O (configuration not stated)	> 100	–	> 300	0.8	–	–	–	–	–	–	–	–
O=c1cc(-c2ccccc2)[nH]n1-c1ccc(Cl)cc1	> 300	< 20	> 300	2.6	–	–	–	–	–	–	–	–
CN(C)C1=NC(=O)N(c2ccc(Cl)cc2)C1	> 300	< 20	> 300	1.6	–	–	–	–	–	–	–	–
CN(C1=NC(=O)N(c2ccc(Cl)cc2)C1)C1CCCCC1	> 300	–	> 300	2.7	–	–	–	–	–	–	–	–
O=C1N=C(N2CCOCC2)CN1Cc1c(Cl)cccc1Cl	> 300	–	> 300	1.3	–	–	–	–	–	–	–	–
O=c1oc(-c2ccccc2)nn1-c1ccc(Cl)cc1	> 300	< 20	> 300	2.6	–	–	–	–	–	–	–	–
O=C1N=C(N2CCOCC2)CN1c1ccccc1	> 300	–	121	0.6	–	–	6.28	–	–	–	–	–
O=C1N=C(N2CCOCC2)CN1c1ccc(F)cc1	–	< 20	–	–	34.1	> 60	–	–	> 500	–	35	–
O=C1N=C(N2CCOCC2)CN1Cc1ccccc1Cl	> 300	–	> 300	1	–	–	–	–	–	–	–	–
Cc1cccc(N2CC(N3CCOCC3)=CC2=O)c1	< 100	–	62.3	1.5	–	–	4.45	–	–	–	–	–
O=C1N=C(N2CCOCC2)CN1Cc1ccccc1	> 300	< 20	> 300	0.5	–	–	–	–	–	–	–	–
O=C1N=C(N2CCOCC2)CN1c1ccc(I)cc1	–	–	–	1.7	50	> 50	–	–	> 300	–	43	–
Cc1ccc(N2CC(N3CCOCC3)=CC2=O)cc1	100	–	89.3	1.4	–	–	0.344	–	–	–	–	–
O=C1N=C(N2CCCCCCC2)CN1c1ccc(Cl)cc1	> 300	–	> 300	2.7	–	–	–	–	–	–	–	–
O=C1C=C(N2CCOCC2)CN1c1ccc(F)c(Cl)c1	< 100	–	22.3	2.2	–	–	2.05	–	–	–	–	–
O=C1C=C(N2CCOCC2)CN1c1ccc(F)cc1	> 300	–	337	–	–	–	0.494	–	–	–	–	–
